According to ChEMBL document CHEMBL1125642, “Fluorocarbocyclic nucleosides: synthesis and antiviral activity of 2'- and 6'-fluorocarbocyclic 2'-deoxy guanosines” (1991):
Converted amounts (≈) assume the structure as drawn.

What was measured:
[1] = system: Human alphaherpesvirus 2; experiment: Concentration required to inhibit HSV-2 strain 186 cytopathic effect by 50% was measured by plaque reduction assay; assay type: functional; conditions: for IC50: Human alphaherpesvirus 2, read-out: ID50 (the source's name)
How it was run: (§1)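 Plaque reduction in confluent Vero monolayers infected with 30-40 PFU of HSV-1 KOS or HSV-2 186, with 1 h adsorption at 37 °C. Cells were then overlaid with maintenance medium containing 0.75% carboxymethylcellulose and a range of compound concentrations. After 2 days at 37 °C, cells were fixed and stained and plaques counted. ID50 is the concentration giving 50% plaque reduction.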

[2] = system: Human alphaherpesvirus 2; experiment: In vivo efficacy of compound against HSV-2 strain CT in the mouse system model was measured at 25 dose(mg/kg), activity expressed as Survivors counted on day 21; 3/5
[3] = system: Human alphaherpesvirus 1; experiment: Concentration required to inhibit HSV-1 strain KOS cytopathic effect by 50% was measured by plaque reduction assay; assay type: functional; conditions: for IC50: Human alphaherpesvirus 1, read-out: ID50 (the source's name); how it was run: as §1
[4] = system: Human alphaherpesvirus 2; experiment: In vivo efficacy of compound against HSV-2 strain A133 in the mouse system model was measured at 6.25 dose(mg/kg), activity expressed as Survivors counted on day 21; assay type: functional
How it was run: (§2)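 Female albino mice (15-18 g) were challenged ip with 0.2 mL virus suspension at (5-15) × LD50. Starting 1 h later, they were dosed sc (0.2 mL, saline) twice daily for 4 days. Doses were the maximum tolerated dose and serial dilutions of it. Groups had 5-10 mice. Survivors were counted on day 21, and ED50 (mg/kg per dose) came from logit transformation (Litchfield–Wilcoxon).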

[5] = system: Human alphaherpesvirus 2; experiment: In vivo efficacy of compound against HSV-2 strain CT in the mouse system model was measured at 100 dose(mg/kg), activity expressed as Survivors counted on day 21; 7/10
[6] = system: Human alphaherpesvirus 2; experiment: In vivo efficacy of compound against HSV-2 strain CT in the mouse system model was measured at 100dose(mg/kg), activity expressed as Survivors counted on day 21; 2/5
[7] = system: Human alphaherpesvirus 1; experiment: In vivo efficacy of compound against HSV-1 strain A133 in the mouse system model was measured at 25 dose(mg/kg), activity expressed as Survivors counted on day 21; 1/10; assay type: functional; how it was run: as §2
[8] = system: Human alphaherpesvirus 1; experiment: Compound was measured for the inhibition of HSV-1 strain A133 in the mouse system model at 25 dose(mg/kg); assay type: functional; how it was run: as §2
[9] = system: Human alphaherpesvirus 1; experiment: In vivo efficacy of compound against HSV-1 strain A133 in the mouse system model was measured at 100 dose(mg/kg), activity expressed as Survivors counted on day 21; 3/5; assay type: functional; how it was run: as §2
[10] = system: Human alphaherpesvirus 1; experiment: In vivo efficacy of compound against HSV-1 strain A133 in the mouse system model was measured at 6.25 dose(mg/kg), activity expressed as Survivors counted on day 21; 0/10; assay type: functional; how it was run: as §2
[11] = system: Human alphaherpesvirus 1; experiment: In vivo efficacy of compound against HSV-1 strain A133 in the mouse system model was measured at 100 dose(mg/kg), activity expressed as Survivors counted on day 21; 8/10; assay type: functional; how it was run: as §2
[12] = system: Human alphaherpesvirus 1; experiment: In vivo efficacy of compound against HSV-1 strain A133 in the mouse system model was measured at 25 dose(mg/kg), activity expressed as Survivors counted on day 21; 2/5; assay type: functional; how it was run: as §2
[13] = system: Human alphaherpesvirus 2; experiment: In vivo efficacy of compound against HSV-2 strain CT in the mouse system model was measured at 25 dose(mg/kg), activity expressed as Survivors counted on day 21; 2/10
[14] = system: Human alphaherpesvirus 1; experiment: In vivo efficacy of compound against HSV-1 strain A133 in the mouse system model was measured at 6.25 dose(mg/kg), activity expressed as Survivors counted on day 21; 0/5; assay type: functional; how it was run: as §2
[15] = system: Human alphaherpesvirus 2; experiment: Compound was measured for the inhibition of HSV-2 strain A133 in the mouse system model at 25 dose(mg/kg); assay type: functional; how it was run: as §2
[16] = system: Human alphaherpesvirus 2; experiment: In vivo efficacy of compound against HSV-2 strain A133 in the mouse system model was measured at 50 dose(mg/kg), activity expressed as Survivors counted on day 21; 1/5; assay type: functional; how it was run: as §2
[17] = system: Vero; experiment: Cytotoxicity was evaluated by measuring the dose affecting 50% of mock-infected Vero monolayers; assay type: functional; conditions: Chlorocebus sabaeus, read-out: ID50 (the source's name)
How it was run: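 Mock-infected confluent Vero monolayers were incubated with compound for 48 h at 37 °C and examined microscopically. Gross changes in staining, cell number or morphology were scored. The value is the dose affecting 50% of the monolayer.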

[18] = system: Human alphaherpesvirus 1; experiment: Compound was measured for the inhibition of HSV-1 strain A133 in the mouse system model at 1.6 dose(mg/kg); assay type: functional; how it was run: as §2
[19] = system: Human alphaherpesvirus 1; experiment: In vivo efficacy of compound against HSV-1 strain A133 in the mouse system model was measured at 3.1 dose(mg/kg), activity expressed as Survivors counted on day 21; 4/5; assay type: functional; how it was run: as §2
[20] = system: Human alphaherpesvirus 2; experiment: In vivo efficacy of compound against HSV-2 strain A133 in the mouse system model was measured at 6.25 dose(mg/kg), activity expressed as Survivors counted on day 21; 5/5; assay type: functional; how it was run: as §2
[21] = system: Human alphaherpesvirus 1; experiment: In vivo efficacy of compound against HSV-1 strain A133 in the mouse system model was measured at 0.1 dose(mg/kg), activity expressed as Survivors counted on day 21; 0/5; assay type: functional; how it was run: as §2
[22] = system: Human alphaherpesvirus 2; experiment: In vivo efficacy of compound against HSV-2 strain A133 in the mouse system model was measured at 0.4 dose(mg/kg), activity expressed as Survivors counted on day 21; 0/5; assay type: functional; how it was run: as §2
[23] = system: Human alphaherpesvirus 2; experiment: In vivo efficacy of compound against HSV-2 strain A133 in the mouse system model was measured at 0.8 dose(mg/kg), activity expressed as Survivors counted on day 21; 2/5; assay type: functional; how it was run: as §2
[24] = system: Human alphaherpesvirus 2; experiment: Compound was measured for the inhibition of HSV-2 strain A133 in the mouse system model at 3.1 dose(mg/kg); assay type: functional; how it was run: as §2
[25] = system: Human alphaherpesvirus 2; experiment: In vivo efficacy of compound against HSV-2 strain A133 in the mouse system model was measured at 3.1 dose(mg/kg), activity expressed as Survivors counted on day 21; 4/5; assay type: functional; how it was run: as §2
[26] = system: Human alphaherpesvirus 1; experiment: In vivo efficacy of compound against HSV-1 strain A133 in the mouse system model was measured at 0.4 dose(mg/kg), activity expressed as Survivors counted on day 21; 2/5; assay type: functional; how it was run: as §2
[27] = system: Human alphaherpesvirus 1; experiment: In vivo efficacy of compound against HSV-1 strain A133 in the mouse system model was measured at 1.6 dose(mg/kg), activity expressed as Survivors counted on day 21; 2/5; assay type: functional; how it was run: as §2
[28] = system: Human alphaherpesvirus 2; experiment: In vivo efficacy of compound against HSV-1 strain A133 in the mouse system model was measured at 1.6 dose(mg/kg), activity expressed as Survivors counted on day 21; 4/5; assay type: functional; how it was run: as §2
[29] = system: Human alphaherpesvirus 2; experiment: In vivo efficacy of compound against HSV-2 strain CT in the mouse system model was measured at 0.1 dose(mg/kg), activity expressed as Survivors counted on day 21; 2/10
[30] = system: Human alphaherpesvirus 2; experiment: In vivo efficacy of compound against HSV-2 strain A133 in the mouse system model was measured at 0.025 dose(mg/kg), activity expressed as Survivors counted on day 21; 0/10; assay type: functional; how it was run: as §2
[31] = system: Human alphaherpesvirus 1; experiment: In vivo efficacy of compound against HSV-1 strain A133 in the mouse system model was measured at 3.1 dose(mg/kg), activity expressed as Survivors counted on day 21; 10/10; assay type: functional; how it was run: as §2
[32] = system: Human alphaherpesvirus 1; experiment: In vivo efficacy of compound against HSV-1 strain A133 in the mouse system model was measured at 0.2 dose(mg/kg), activity expressed as Survivors counted on day 21; 4/10; assay type: functional; how it was run: as §2
[33] = system: Human alphaherpesvirus 2; experiment: In vivo efficacy of compound against HSV-2 strain CT in the mouse system model was measured at 0.7 dose(mg/kg), activity expressed as Survivors counted on day 21; 2/10
[34] = system: Human alphaherpesvirus 2; experiment: In vivo efficacy of compound against HSV-2 strain A133 in the mouse system model was measured at 6.25 dose(mg/kg), activity expressed as Survivors counted on day 21; […]; assay type: functional; how it was run: as §2
[35] = system: Human alphaherpesvirus 1; experiment: In vivo efficacy of compound against HSV-1 strain A133 in the mouse system model was measured at 0.012 dose(mg/kg), activity expressed as Survivors counted on day 21; 1/10; assay type: functional; how it was run: as §2
[36] = system: Human alphaherpesvirus 1; experiment: In vivo efficacy of compound against HSV-1 strain A133 in the mouse system model was measured at 0.8 dose(mg/kg), activity expressed as Survivors counted on day 21; 10/10; assay type: functional; how it was run: as §2
[37] = system: Human alphaherpesvirus 1; experiment: In vivo efficacy of compound against HSV-1 strain A133 in the mouse system model was measured at 0.05 dose(mg/kg), activity expressed as Survivors counted on day 21; 1/10; assay type: functional; how it was run: as §2
[38] = system: Human alphaherpesvirus 1; experiment: Compound was measured for the inhibition of HSV-1 strain A133 in the mouse system model at 0.2 dose(mg/kg); assay type: functional; how it was run: as §2
[39] = system: Human alphaherpesvirus 2; experiment: Compound was measured for the inhibition of HSV-2 strain A133 in the mouse system model at 0.7 dose(mg/kg); assay type: functional; how it was run: as §2
[40] = system: Human alphaherpesvirus 2; experiment: In vivo efficacy of compound against HSV-2 strain CT in the mouse system model was measured at 1.6 dose(mg/kg), activity expressed as Survivors counted on day 21; 7/10

Nc1nc2c(ncn2COCCO)c(=O)[nH]1 [ACYCLOVIR]
IC50 [1]: 0.6 µg/mL (≈ 2.66 µM)
Survivors [2]: 3
IC50 [3]: 0.2 µg/mL (≈ 0.888 µM)
Survivors [4]: 0
Survivors [5]: 7
Survivors [6]: 2
Survivors [7]: 1
ED50 [8]: ~50 mg/kg
ED50 ([8]; Human alphaherpesvirus 1, read-out: ED50): 58 mg/kg
Survivors [9]: 3
Survivors [10]: 0
Survivors [11]: 8
Survivors [12]: 2
Survivors [13]: 2
Survivors [14]: 0
ED50 [15]: 58 mg/kg
Survivors [16]: 1
IC50 [17]: > 300 µg/mL

Nc1nc(O)c2ncn(C3CC(O)C(CO)C3F)c2n1 (single isomer, unassigned; (-))
ID50 [1]: 155 µg/mL (≈ 547 µM)
ID50 [3]: 15 µg/mL (≈ 53 µM)

Nc1nc(O)c2ncn(C3CC(O)C(CO)C3F)c2n1 (single isomer, unassigned; (+))
ID50 [1]: 0.77 µg/mL (≈ 2.72 µM)
ID50 [3]: 0.16 µg/mL (≈ 0.565 µM)
ED50 [18]: 0.97 mg/kg
Survivors [19]: 4
Survivors [20]: 5
Survivors [21]: 0
Survivors [22]: 0
Survivors [23]: 2
ED50 [24]: 1.1 mg/kg
Survivors [25]: 4
Survivors [26]: 2
Survivors [27]: 2
IC50 [17]: > 300 µg/mL
Survivors [28]: 4

Nc1nc2c(ncn2[C@@H]2C[C@H](CO)[C@@H](O)[C@H]2F)c(=O)[nH]1
IC50 [1]: 70 µg/mL (≈ 247 µM)
IC50 [3]: 2.35 µg/mL (≈ 8.3 µM)
IC50 [17]: > 300 µg/mL

Nc1nc2c(ncn2[C@@H]2C[C@H](CO)[C@@H](O)[C@@H]2F)c(=O)[nH]1
Survivors [29]: 2
IC50 [1]: 0.05 µg/mL (≈ 0.177 µM)
Survivors [30]: 0
IC50 [3]: 0.006 µg/mL (≈ 0.0212 µM)
Survivors [31]: 10
Survivors [32]: 4
Survivors [33]: 2
Survivors [34]: 9
Survivors [35]: 1
Survivors [36]: 10
Survivors [37]: 1
ED50 [38]: 0.2 mg/kg
IC50 [17]: > 300 µg/mL
ED50 [39]: 0.8 mg/kg
Survivors [40]: 7

Nc1nc(O)c2ncn([C@@H]3O[C@H](CO)[C@@H](O)[C@@H]3F)c2n1 [F-ARAG]
IC50 [1]: 19 µg/mL (≈ 66.6 µM)
IC50 [3]: 5 µg/mL (≈ 17.5 µM)
IC50 [17]: > 100 µg/mL

Nc1nc(O)c2ncn([C@@H]3C[C@H](CO)[C@@H](O)C3)c2n1
IC50 [1]: 0.44 µg/mL (≈ 1.66 µM)
IC50 [3]: 0.06 µg/mL (≈ 0.226 µM)
IC50 [17]: 300 µg/mL (≈ 1130 µM)
